Data taken from ChEMBL document CHEMBL1143502, “Fluorescent metal ion indicators based on benzoannelated crown systems: a green fluorescent indicator for intracellular sodium ions” (Bioorg Med Chem Lett, 2005).

Tests used:
Assay type in all cases: functional
[1] = The in vitro binding constant in presence of K+ was reported
How it was run: (§1)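 Fluorescence titration in pH 7.0 buffer series (50 mM MOPS, pH set with tetramethylammonium hydroxide) containing 0–1000 mM of the monovalent cation (Li+, Na+, K+ or Rb+) at 20 °C. Kd (mM) was taken from the intensity change with cation concentration, alongside the response S = I[bound]/I[free].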

[2] = The in vitro binding constant in presence of Li+ was reported; how it was run: as §1
[3] = The in vitro binding constant in presence of Rb+ was reported; how it was run: as §1

Compound | Kd [1] [mM] | Kd [2] [mM] | Kd [3] [mM]
COC(=O)CN1CCOCCOCCOCCOc2cc(-c3c4cc(F)c(=O)cc-4oc4cc(O)c(F)cc34)ccc21 | 291 | 142 | 319
COCCN1CCOCCOCCOCCOc2cc(-c3c4cc(F)c(=O)cc-4oc4cc(O)c(F)cc34)ccc21 | 269 |  | 
COC(=O)CN1CCOCCOCCOCCOc2cc(NC(=O)c3ccc(-c4c5cc(F)c(=O)cc-5oc5cc(O)c(F)cc45)c(C(=O)O)c3)ccc21 | 144 | 65 | 157
COC(=O)CN1CCOCCOCCOCCOc2cc(-c3c4ccc(=[N+](C)C)cc-4oc4cc(N(C)C)ccc34)ccc21 | 254 |  | 

Continued by falling Kd [1], values first:

Kd [1] [mM] | Kd [2] [mM] | Kd [3] [mM] | Compound
978 | 438 | 376 | COC(=O)CN1CCOCCOCCOc2cc(-c3c4cc(F)c(=O)cc-4oc4cc(O)c(F)cc34)ccc21
170 |  |  | COC(=O)CN1CCOCCOCCOCCOc2cc(C3=C4C(C)=CC(C)=[N+]4[B-](F)(F)n4c(C)cc(C)c43)ccc21
11 |  | 25 | COC(=O)CN1CCOCCOCCOCCOCCOc2cc(-c3c4cc(F)c(=O)cc-4oc4cc(O)c(F)cc34)ccc21
